Measurements: ChEMBL document CHEMBL2375304, “Synthesis and anticancer activity of novel 2-pyridyl hexahyrocyclooctathieno[2,3-d]pyrimidine derivatives” (2013)

Assays:
Type in all cases: functional
RPMI-8226 = assay: Growth inhibition of human RPMI8226 cells after 48 hrs by Sulforhodamine B assay; conditions: RPMI-8226, 48 h
In short: (§1)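 Cells were preincubated 24 h at 37 °C, 5% CO2, and a time-zero plate was TCA-fixed. Five concentrations were made by serial dilution from a DMSO stock (400-fold the top concentration) and incubated 48 h. Adherent cells were fixed with 10% final TCA and suspension cells with 16%. Plates were stained with 0.4% SRB and read at 515 nm. GI50 is the concentration giving 50% reduction in net protein increase versus control.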

SF-539 = assay: Growth inhibition of human SF539 cells after 48 hrs by Sulforhodamine B assay; conditions: SF-539, 48 h; in short: as §1
NCI-H226 = assay: Growth inhibition of human NCI-H226 cells after 48 hrs by Sulforhodamine B assay; conditions: NCI-H226, 48 h; in short: as §1
IGROV-1 = assay: Growth inhibition of human IGROV1 cells after 48 hrs by Sulforhodamine B assay; conditions: IGROV-1, 48 h
In short: (§2)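 Five-concentration SRB assay using 10-fold or ½-log serial dilutions from a DMSO stock. Exposure is 48 h at 37 °C in 5% CO2 after 24 h preincubation. TCA fixation is followed by SRB staining and a reading at 515 nm. Percentage growth is computed from time-zero, control and treated absorbances. GI50 is the concentration where [(Ti−Tz)/(C−Tz)]×100 = 50, read from the plot against log concentration.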

MDA-MB-468 = assay: Growth inhibition of human MDA-MB-468 cells after 48 hrs by Sulforhodamine B assay; conditions: MDA-MB-468, 48 h; in short: as §1
A549 = assay: Growth inhibition of human A549/ATCC cells after 48 hrs by Sulforhodamine B assay; conditions: A549, 48 h; in short: as §2
UACC-62 = assay: Growth inhibition of human UACC62 cells after 48 hrs by Sulforhodamine B assay; conditions: UACC-62, 48 h
In short: (§3)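 Five-concentration stage in the […]-cell-line panel, using 10-fold or ½-log serial dilutions made from a DMSO stock (400-fold). Cells were preincubated 24 h at 37 °C, then drug-exposed 48 h. A time-zero plate was fixed with TCA at dosing, adherent cells were fixed with cold TCA (10% final), and protein was stained with SRB, absorbance 515 nm. GI50 was where [(Ti−Tz)/(C−Tz)]×100 = 50, from the percent growth vs log concentration plot, expressed as log10 GI50.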

NCI-H322M = assay: Growth inhibition of human NCI-H322M cells after 48 hrs by Sulforhodamine B assay; in short: as §1
UO-31 = assay: Growth inhibition of human UO31 cells after 48 hrs by Sulforhodamine B assay; conditions: UO-31, 48 h; in short: as §3
MCF7 = assay: Growth inhibition of human MCF7 cells after 48 hrs by Sulforhodamine B assay; conditions: MCF7, 48 h; in short: as §2
CCRF-CEM = assay: Growth inhibition of human CCRF-CEM cells after 48 hrs by Sulforhodamine B assay; in short: as §2
M14 = assay: Growth inhibition of human M14 cells after 48 hrs by Sulforhodamine B assay; conditions: M14, 48 h; in short: as §2
K562 = assay: Growth inhibition of human K562 cells after 48 hrs by Sulforhodamine B assay; conditions: K562, 48 h; in short: as §2
UACC-257 = assay: Growth inhibition of human UACC257 cells after 48 hrs by Sulforhodamine B assay; conditions: UACC-257, 48 h; in short: as §3
MDA-MB-231 = assay: Growth inhibition of human MDA-MB-231 cells after 48 hrs by Sulforhodamine B assay; conditions: MDA-MB-231, 48 h; in short: as §2
HOP-62 = assay: Growth inhibition of human HOP62 cells after 48 hrs by Sulforhodamine B assay; conditions: HOP-62, 48 h; in short: as §2
TK-10 = assay: Growth inhibition of human TK10 cells after 48 hrs by Sulforhodamine B assay; conditions: TK-10, 48 h; in short: as §3
NCI-H522 = assay: Growth inhibition of human NCI-H522 cells after 48 hrs by Sulforhodamine B assay; conditions: NCI-H522, 48 h; in short: as §1
OVCAR-5 = assay: Growth inhibition of human OVCAR5 cells at 10^-5 M after 48 hrs by Sulforhodamine B assay relative to control; conditions: OVCAR-5, 48 h, read-out: GI
In short: (§4)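 Single-dose primary screen at 10⁻⁵ M across 49 lines. Cells were plated 24 h beforehand, with a TCA-fixed time-zero plate, then exposed 48 h at 37 °C, 5% CO2. Cells were fixed with cold TCA, stained with SRB and read at 515 nm. Percent growth was calculated against time-zero and untreated-control absorbances.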

OVCAR-3 = assay: Growth inhibition of human OVCAR3 cells at 10^-5 M after 48 hrs by Sulforhodamine B assay relative to control; conditions: OVCAR-3, 48 h, read-out: GI; in short: as §4
DU-145 = assay: Growth inhibition of human DU145 cells at 10^-5 M after 48 hrs by Sulforhodamine B assay relative to control; conditions: DU-145, 48 h, read-out: GI
In short: (§5)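 Single-dose screen at 10⁻⁵ M. Cells are preincubated 24 h at 37 °C in 5% CO2, then exposed to the compound, diluted from a DMSO stock into medium with gentamicin, for 48 h. Adherent cells are fixed with cold TCA (final 10%) and suspension cells with TCA (final 16%). Cells are stained with 0.4% SRB in 1% acetic acid and bound dye is read at 515 nm. Percent growth inhibition is taken against control wells and time-zero plates.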

SF-268 = assay: Growth inhibition of human SF268 cells at 10^-5 M after 48 hrs by Sulforhodamine B assay relative to control; conditions: SF-268, 48 h, read-out: GI; in short: as §4
A498 = assay: Growth inhibition of human A498 cells at 10^-5 M after 48 hrs by Sulforhodamine B assay relative to control; conditions: A498, 48 h, read-out: GI; in short: as §5
PC-3 = assay: Growth inhibition of human PC3 cells at 10^-5 M after 48 hrs by Sulforhodamine B assay relative to control; conditions: PC-3, 48 h, read-out: GI; in short: as §4
SW-620 = assay: Growth inhibition of human SW620 cells at 10^-5 M after 48 hrs by Sulforhodamine B assay relative to control; conditions: SW-620, 48 h, read-out: GI; in short: as §4
HL-60(TB) = assay: Growth inhibition of human HL-60(TB) cells at 10^-5 M after 48 hrs by Sulforhodamine B assay relative to control; conditions: HL-60, 48 h, read-out: GI
In short: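 First-stage single-dose screen at 10⁻⁵ M. Cells pre-incubated 24 h at 37 °C, 5% CO2, then exposed to drug for 48 h. Settled cells fixed with TCA (final 16%), SRB-stained and read at 515 nm. Percentage growth inhibition is derived from treated, untreated control and time-zero absorbances.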

HT-29 = assay: Growth inhibition of human HT-29 cells at 10^-5 M after 48 hrs by Sulforhodamine B assay relative to control; conditions: HT-29, 48 h, read-out: GI; in short: as §5
SNB-75 = assay: Growth inhibition of human SNB75 cells at 10^-5 M after 48 hrs by Sulforhodamine B assay relative to control; conditions: SNB-75, 48 h, read-out: GI; in short: as §4
SF-295 = assay: Growth inhibition of human SF295 cells at 10^-5 M after 48 hrs by Sulforhodamine B assay relative to control; conditions: SF-295, 48 h, read-out: GI; in short: as §4

CN1CCN(c2nc(-c3ccncc3)nc3sc4c(c23)CCCCCC4)CC1
GI50 (RPMI-8226): 8.32 µM
GI50 (SF-539): 8.32 µM
GI50 (NCI-H226): 10.5 µM
GI50 (IGROV-1): 8.13 µM
GI50 (MDA-MB-468): 5.25 µM
GI50 (A549): 11.5 µM
GI50 (UACC-62): 11 µM
GI50 (NCI-H322M): 13.2 µM
GI50 (UO-31): 1.58 µM
GI50 (MCF7): 6.61 µM
GI50 (CCRF-CEM): 8.13 µM
GI50 (M14): 5.37 µM
GI50 (K562): 3.55 µM
GI50 (UACC-257): 10.7 µM
GI50 (MDA-MB-231): 4.27 µM
GI50 (HOP-62): 6.46 µM
GI50 (TK-10): 6.76 µM
GI50 (NCI-H522): 12 µM

COc1ccc(N2CCN(c3nc(-c4ccccn4)nc4sc5c(c34)CCCCCC5)CC2)cc1
GI50 (RPMI-8226): 3.72 µM
GI50 (SF-539): 67.6 µM
GI50 (NCI-H226): 6.46 µM
GI50 (IGROV-1): 5.37 µM
GI50 (MDA-MB-468): 4.07 µM
GI50 (A549): 3.24 µM
GI50 (UACC-62): 6.92 µM
GI50 (NCI-H322M): 5.5 µM
GI50 (UO-31): 3.31 µM
GI50 (MCF7): 3.16 µM
GI50 (CCRF-CEM): 4.37 µM
GI50 (M14): 5.37 µM
GI50 (K562): 4.17 µM
GI50 (UACC-257): 7.24 µM
GI50 (MDA-MB-231): 50.1 µM
GI50 (HOP-62): 11.5 µM
GI50 (TK-10): > 100 µM
GI50 (NCI-H522): 18.6 µM

Clc1nc(-c2ccccn2)nc2sc3c(c12)CCCCCC3
inhibition of growth at 10 µM (OVCAR-5): -7.94%
inhibition of growth at 10 µM (OVCAR-3): -7.89%
inhibition of growth at 10 µM (DU-145): 77.5%
inhibition of growth at 10 µM (SF-268): 5.35%
inhibition of growth at 10 µM (A498): -18.4%
inhibition of growth at 10 µM (PC-3): 7.81%
inhibition of growth at 10 µM (SW-620): -2.34%
inhibition of growth at 10 µM (HL-60(TB)): 3.98%
inhibition of growth at 10 µM (HT-29): 0.67%
inhibition of growth at 10 µM (SNB-75): 15%

NNc1nc(-c2ccccn2)nc2sc3c(c12)CCCCCC3
GI50 (RPMI-8226): 3.24 µM
GI50 (SF-539): 11 µM
GI50 (NCI-H226): 10.2 µM
GI50 (IGROV-1): 4.17 µM
GI50 (MDA-MB-468): 3.63 µM
GI50 (A549): 3.16 µM
GI50 (UACC-62): 5.89 µM
GI50 (NCI-H322M): 5.37 µM
GI50 (UO-31): 1.02 µM
GI50 (MCF7): 3.8 µM
GI50 (CCRF-CEM): 4.47 µM
GI50 (M14): 5.5 µM
GI50 (K562): 3.8 µM
GI50 (UACC-257): 6.61 µM
GI50 (MDA-MB-231): 12.6 µM
GI50 (HOP-62): 8.51 µM
GI50 (TK-10): 9.12 µM
GI50 (NCI-H522): 12 µM

O=c1[nH]c(-c2ccccn2)nc2sc3c(c12)CCCCCC3
GI50 (RPMI-8226): 3.63 µM
GI50 (SF-539): 7.76 µM
GI50 (NCI-H226): > 100 µM
GI50 (IGROV-1): 3.98 µM
GI50 (MDA-MB-468): 1.66 µM
GI50 (A549): 2.57 µM
GI50 (UACC-62): 5.5 µM
GI50 (NCI-H322M): 85.1 µM
GI50 (UO-31): 5.89 µM
GI50 (MCF7): 2.45 µM
GI50 (CCRF-CEM): 0.912 µM
GI50 (M14): 4.07 µM
GI50 (K562): 1 µM
GI50 (UACC-257): > 100 µM
GI50 (MDA-MB-231): 8.71 µM
GI50 (HOP-62): 6.31 µM
GI50 (TK-10): > 100 µM
GI50 (NCI-H522): > 100 µM

NNc1nc(-c2ccncc2)nc2sc3c(c12)CCCCCC3
inhibition of growth at 10 µM (OVCAR-5): -0.54%
inhibition of growth at 10 µM (OVCAR-3): -0.84%
inhibition of growth at 10 µM (SF-295): 6.22%
inhibition of growth at 10 µM (DU-145): -30.4%
inhibition of growth at 10 µM (SF-268): -17.8%
inhibition of growth at 10 µM (A498): 18.6%
inhibition of growth at 10 µM (PC-3): 7.42%
inhibition of growth at 10 µM (SW-620): -8.49%
inhibition of growth at 10 µM (HL-60(TB)): 16.4%
inhibition of growth at 10 µM (HT-29): 13.2%
inhibition of growth at 10 µM (SNB-75): 18.8%

O=c1[nH]c(-c2ccncc2)nc2sc3c(c12)CCCCCC3
GI50 (RPMI-8226): > 100 µM
GI50 (SF-539): > 100 µM
GI50 (NCI-H226): > 100 µM
GI50 (IGROV-1): > 100 µM
GI50 (MDA-MB-468): > 100 µM
GI50 (A549): > 100 µM
GI50 (UACC-62): > 100 µM
GI50 (NCI-H322M): > 100 µM
GI50 (UO-31): > 100 µM
GI50 (MCF7): > 100 µM
GI50 (CCRF-CEM): > 100 µM
GI50 (M14): > 100 µM
GI50 (K562): > 100 µM
GI50 (UACC-257): > 100 µM
GI50 (MDA-MB-231): > 100 µM
GI50 (HOP-62): > 100 µM
GI50 (TK-10): > 100 µM
GI50 (NCI-H522): > 100 µM
